Results taken from ChEMBL document CHEMBL4266004, “Series of Alkynyl-Substituted Thienopyrimidines as Inhibitors of Protozoan Parasite Proliferation” (ACS Med Chem Lett, 2018).
The source made the active and inactive calls. The rule behind the calls is not given here.

What was measured:
[1] = test system: Trypanosoma brucei; experiment: Antiparasitic activity against Trypanosoma brucei; format: functional, organism-based
[2] = test system: Trypanosoma brucei brucei; experiment: Antitrypanosomal activity against Trypanosoma brucei brucei 427 at 5 uM after 48 hrs by presto blue dye based fluorescence assay relative to control; format: functional
In short: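 Single-concentration screen of bloodstream T. brucei cultures at 5 μM, 5 × 10^4 cells/mL; percent proliferation inhibition recorded.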

[3] = Selectivity index, ratio of TC50 for mouse NIH/3T3 cells to EC50 for Trypanosoma cruzi Tulahuen intracellular amastigote harboring beta-galactosidase; format: toxicity, cell-based; details: read-out: Selectivity Index
In short: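 NIH 3T3 cells, the host line for intracellular T. cruzi amastigote culture, tested for toxicity. Selectivity = NIH3T3 TC50 / T. cruzi EC50.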

[4] = Cytotoxicity against mouse NIH/3T3 cells; format: cell-based, NIH3T3; details: read-out: TC50 (the source's name)
[5] = Cytotoxicity against human HepG2 cells; format: cell-based; details: read-out: TC50 (the source's name)
[6] = Selectivity ratio of EC50 for antimalarial activity against Plasmodium falciparum C235 trophozoites to EC50 for atimalarial activity against Plasmodium falciparum D6 trophozoites; format: functional
[7] = test system: Trypanosoma cruzi; experiment: Antitrypanosomal activity against Trypanosoma cruzi Tulahuen intracellular amastigote harboring beta-galactosidase infected in mouse NIH/3T3 cells after 96 hrs by CPRG reagent based assay; format: functional, organism-based; details: NIH3T3, 96 h
[8] = test system: Leishmania major; experiment: Antileishmanial activity against Leishmania major intracellular amastigotes harboring luciferase infected in mouse RAW264.7 cells after 96 hrs by luminescence assay; format: functional, organism-based; details: RAW264.7, 96 h
In short: (§1)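 L. major amastigotes screened in duplicate or quadruplicate. Selectivity derived as HepG2 TC50 / L. major EC50.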

[9] = test system: Trypanosoma brucei brucei; experiment: Antitrypanosomal activity against Trypanosoma brucei brucei 427 after 48 hrs by presto blue dye based fluorescence assay; format: functional, organism-based; details: Trypanosoma brucei, 427, 48 h
[10] = Selectivity index, ratio of TC50 for human HepG2 cells to EC50 for Trypanosoma brucei brucei 427; format: toxicity; details: read-out: Selectivity Index
[11] = Selectivity index, ratio of TC50 for human HepG2 cells to EC50 for Leishmania major intracellular amastigotes harboring luciferase infected in mouse RAW264.7 cells; format: toxicity, cell-based; details: read-out: Selectivity Index; in short: as §1
[12] = test system: Plasmodium falciparum; experiment: Antimalarial activity against Plasmodium falciparum D6 trophozoites after 72 hrs by SYBR Green I dye-based fluorescence assay; format: functional, organism-based; details: D6, 72 h
In short: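 P. falciparum D6 strain; compounds run in duplicate or quadruplicate; EC50 determined from dose-response.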

[13] = Selectivity index, ratio of TC50 for human HepG2 cells to EC50 for Plasmodium falciparum D6 trophozoites; format: toxicity; details: read-out: Selectivity Index
In short: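 P. falciparum D6 screened in duplicate or quadruplicate. Selectivity = HepG2 TC50 / P. falciparum EC50.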

[14] = Selectivity ratio of EC50 for antimalarial activity against Plasmodium falciparum W2 trophozoites to EC50 for atimalarial activity against Plasmodium falciparum D6 trophozoites; format: functional
[15] = test system: Trypanosoma brucei; experiment: Antitrypanosomal activity against Trypanosoma brucei Lister 427 assessed as increase in fraction of trypanosomes containing one 2K2N at 9.5 uM after 3 hrs by mCLING/DAPI staining based fluorescence microsocpic method; format: functional, organism-based
In short: (§2)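 Mid-log bloodstream T. brucei (5 × 10^5 cells/mL) exposed to compound or DMSO for 3 h, fixed, stained with mCLING plus DAPI for kinetoplast and nuclear DNA; kinetoplasts and nuclei per cell counted by fluorescence microscopy (n >120 cells); mean percentages over three biological replicates; distribution compared by Pearson χ2.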

[16] = test system: Trypanosoma brucei; experiment: Antitrypanosomal activity against Trypanosoma brucei Lister 427 infected in Swiss Webster mouse assessed as mouse survival at 130 mg/kg, po via gavage once daily for 10 days starting from 24 hrs post infection (reference value: 5 day); format: functional
In short: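 Mice, four per group, infected with 10^5 T. brucei Lister427 on day 0. From 24 h, oral gavage at 130 mg/kg once daily for 10 days in 10% NMP/90% PEG; controls received vehicle only. Parasitemia followed through and after dosing. Survival compared by chi-square analysis of Kaplan–Meier data.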

[17] = test system: Trypanosoma brucei; experiment: Antitrypanosomal activity against Trypanosoma brucei Lister 427 assessed as reduction in fraction of trypanosomes containing one nucleus at 9.5 uM after 3 hrs by mCLING/DAPI staining based fluorescence microsocpic method; format: functional, organism-based; in short: as §2
[18] = test system: Trypanosoma brucei; experiment: Antitrypanosomal activity against Trypanosoma brucei Lister 427 assessed as reduction in fraction of trypanosomes containing one kinetoplast at 9.5 uM after 3 hrs by mCLING/DAPI staining based fluorescence microsocpic method; format: functional, organism-based; in short: as §2
[19] = test system: Trypanosoma brucei; experiment: Antitrypanosomal activity against Trypanosoma brucei Lister 427 assessed as increase in fraction of trypanosomes containing one 2K1N at 9.5 uM after 3 hrs by mCLING/DAPI staining based fluorescence microsocpic method; format: functional, organism-based; in short: as §2
[20] = test system: Mus musculus; experiment: Time at which plasma concentration stays above in vitro antitrypanosomal EC50 in Swiss Webster mouse at 130 mg/kg, po by LC-MS/MS analysis; format: ADME, organism-based; details: in vivo
[21] = test system: Trypanosoma brucei; experiment: Inhibition of transferrin-647 uptake in Trypanosoma brucei Lister 427 at 9.5 uM after 3 hrs by propidium iodide staining based flow cytometry; format: functional, organism-based
[22] = test system: Mus musculus; experiment: Toxicity in Swiss Webster mouse infected with Trypanosoma brucei Lister 427 at 130 mg/kg, po via gavage once daily for 10 days starting from 24 hrs post infection; format: organism-based; details: in vivo
In short: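 Infected mice (four per group; 10^5 T. brucei Lister427) dosed orally 130 mg/kg once daily for 10 days from 24 h post-infection, vehicle 10% NMP/90% PEG; observed for signs of toxicity.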

[23] = test system: Trypanosoma brucei; experiment: Antitrypanosomal activity against Trypanosoma brucei Lister 427 infected in Swiss Webster mouse assessed as reduction in parasitemia at 130 mg/kg, po via gavage once daily for 10 days starting from 24 hrs post infection by hemocytometric method; format: functional, organism-based
In short: (§3)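 Mice, four per group, infected with 10^5 T. brucei Lister427 (day 0); from 24 h, 130 mg/kg by oral gavage once daily for 10 days in 10% NMP/90% PEG; controls received vehicle; parasitemia followed over time after infection; mean parasitemia compared by Student's t test.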

[24] = test system: Trypanosoma brucei; experiment: Antitrypanosomal activity against Trypanosoma brucei Lister 427 infected in Swiss Webster mouse assessed as reduction in parasitemia at 130 mg/kg, po via gavage once daily for 10 days starting from 24 hrs post infection measured on day 13 by hemocytometric method; format: functional, organism-based; in short: as §3

| SMILES | Activity [2] [%] | selectivity ratio [3] | CC50 [4] [nM] | CC50 [5] [nM] | Ratio EC50 [6] | EC50 [7] [nM] | EC50 [8] [nM] | EC50 [9] [nM] | selectivity ratio [10] | selectivity ratio [11] | EC50 [12] [nM] | selectivity ratio [13] | Ratio EC50 [14] | further results |
| --- | --- | --- | --- | --- | --- | --- | --- | --- | --- | --- | --- | --- | --- | --- |
| CS(=O)(=O)CCNCc1ccc(-c2ccc3ncnc(Nc4ccc(OCc5cccc(F)c5)c(Cl)c4)c3c2)o1 [LAPATINIB] |  |  |  |  |  |  |  |  |  |  |  |  |  | EC50 [1]: 1400 to 1500 nM |
| Fc1cccc(COc2ccc(Nc3ncnc4sc(C#CCN5CCNCC5)cc34)cc2Cl)c1 | >75 | 6.4 | 3900 | 7700 | < 3 | 610 | 9100 | 1900 | 4.1 | 0.85 | 380 | 20 | < 3 |  |
| Fc1cccc(COc2ccc(Nc3ncnc4sc(C#CCN5CCCC5)cc34)cc2Cl)c1 | >75 |  |  | > 30000 | < 3 |  | 4300 | > 2500 |  | > 7 | 140 | > 214 | < 3 |  |
| CN1CCN(CC#Cc2ccc3ncnc(Nc4ccc(OCc5cccc(F)c5)c(Cl)c4)c3c2)CC1 | >75 | 2.9 | 7200 | 8200 | < 3 | 2500 | 10000 | 1000 | 8.2 | 0.8 | 160 | 51 | < 3 |  |
| Fc1cccc(COc2ccc(Nc3ncnc4cc(C#CCN5CCCC5)sc34)cc2Cl)c1 | >75 | 3.6 | 6400 | 4900 |  | 1800 | 4100 | 280 | 18 | 1.2 | 1300 | 3.8 |  |  |
| Fc1cccc(COc2ccc(Nc3ncnc4cc(C#C[C@@H]5CCCN5)sc34)cc2Cl)c1 | >75 | 2.7 | 10000 | 9600 | < 3 | 3700 | 4200 | 220 | 44 | 2.3 | 940 | 10 | < 3 |  |
| CN1CCN(CC#Cc2cc3ncnc(Nc4ccc(OCc5cccc(F)c5)c(Cl)c4)c3s2)CC1 | >75 | 2.3 | 4800 | 11000 | < 3 | 2100 | > 15000 | 2500 | 4.3 |  | 640 | 17 | < 3 |  |
| CN1CCN(CC#Cc2cc3c(Nc4ccc(OCc5cccc(F)c5)c(Cl)c4)ncnc3s2)CC1 | >75 | 1.9 | 6700 | 15000 | < 3 | 3500 | 8100 | 1000 | 15 | 1.9 | 260 | 58 | < 3 |  |
| CCCN(CC#Cc1cc2c(Nc3ccc(OCc4cccc(F)c4)c(Cl)c3)ncnc2s1)CCC | 0 | 1.3 | 2200 | 17000 | < 3 | 1700 | 1400 |  |  | 12 | 800 | 21 | < 3 |  |
| Fc1cccc(COc2ccc(Nc3ncnc4cc(C#Cc5ccccn5)sc34)cc2Cl)c1 | >75 | 2.3 | 27000 | 24000 |  | 12000 | 380 | 1300 | 18 | 63 | 2000 | 12 |  |  |
| Fc1cccc(COc2ccc(Nc3ncnc4cc(C#C[C@H]5CCCN5)sc34)cc2Cl)c1 |  |  |  |  |  |  |  | 260 |  |  |  |  |  | Activity [15]: Active; Survival [16]: 7.5 days; Activity [17]: Active; Activity [18]: Active; Activity [19]: Active; Time [20]: <= 4 hr; inhibition [21]: inactive; Activity [22]: Non-Toxic; Activity [23]: Active; Activity [24]: inactive |
